The results in this text go back to ChEMBL document CHEMBL1151761, “Radiohalogenated prostate-specific membrane antigen (PSMA)-based ureas as imaging agents for prostate cancer” (J Med Chem, 2008).

SMILES strings stand for the structures.

A short description of series [1]: Biodistribution in PC3 flu tumor of PSMA expressing human PC3 PIP and PSMA deficient human PC3 flu cells xenografted SCID mouse at 2 uCi, iv after 5 hrs. The settings on record: in vivo. It counts as ADME, organism-based. Summed up: (§1)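 Male SCID mice carried subcutaneous PSMA+ PC-3 PIP (left shoulder) and PC-3 flu (right shoulder) xenografts, 1-5 × 10^6 cells in HBSS, and were used at 3-5 mm tumor diameter. Tail-vein injection of 2 µCi radioligand; four mice per time point, killed by cervical dislocation. %ID/g from a standard dilution of the dose, decay-corrected, mean ± SD; PIP tumor:organ ratios.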

A short description of series [2]: Biodistribution in PC3 flu tumor of PSMA expressing human PC3 PIP and PSMA deficient human PC3 flu cells xenografted SCID mouse at 2 uCi, iv after 2 hrs. It counts as ADME, organism-based. The settings on record: in vivo. In outline: as §1
Series [3] can be described thus: Biodistribution in large intestine of PSMA expressing human PC3 PIP and PSMA deficient human PC3 flu cells xenografted SCID mouse at 2 uCi, iv after 5 hrs. It counts as ADME, organism-based. The settings on record: in vivo. In outline:
as §1
For orientation: Xenograft models place foreign cells or tissue in a host animal.

A short description of series [4]: Biodistribution in PC3 PIP tumor of PSMA expressing human PC3 PIP and PSMA deficient human PC3 flu cells xenografted SCID mouse at 2 uCi, iv after 30 mins. The settings on record: in vivo, 0.5 h. Type of series: ADME, organism-based. In outline:
as §1

A short description of series [5]: Biodistribution in PC3 flu tumor of PSMA expressing human PC3 PIP and PSMA deficient human PC3 flu cells xenografted SCID mouse at 2 uCi, iv after 30 mins. Type of series: ADME, organism-based. The settings on record: in vivo, 0.5 h. In outline: as §1
A short description of series [6]: Biodistribution in small intestine of PSMA expressing human PC3 PIP and PSMA deficient human PC3 flu cells xenografted SCID mouse at 2 uCi, iv after 5 hrs. Type of series: ADME, organism-based. The settings on record: in vivo. Summed up:
as §1

Series [7] is described as follows: Biodistribution in large intestine of PSMA expressing human PC3 PIP and PSMA deficient human PC3 flu cells xenografted SCID mouse at 2 uCi, iv after 2 hrs. It counts as ADME, organism-based. The settings on record: in vivo. Summed up:
as §1

A short description of series [8]: Biodistribution in small intestine of PSMA expressing human PC3 PIP and PSMA deficient human PC3 flu cells xenografted SCID mouse at 2 uCi, iv after 30 mins. It counts as ADME, organism-based. The settings on record: in vivo, 0.5 h. In outline:
as §1

Series [9] in a line: Biodistribution in large intestine of PSMA expressing human PC3 PIP and PSMA deficient human PC3 flu cells xenografted SCID mouse at 2 uCi, iv after 30 mins. Type of series: ADME, organism-based. The settings on record: in vivo, 0.5 h. In outline:
as §1

Series [10] is described as follows: Biodistribution in small intestine of PSMA expressing human PC3 PIP and PSMA deficient human PC3 flu cells xenografted SCID mouse at 2 uCi, iv after 60 mins. It counts as ADME, organism-based. The settings on record: in vivo, 1 h. In outline: as §1
Series [11] in a line: Biodistribution in small intestine of PSMA expressing human PC3 PIP and PSMA deficient human PC3 flu cells xenografted SCID mouse at 2 uCi, iv after 2 hrs. Type of series: ADME, organism-based. The settings on record: in vivo. Summed up:
as §1

A short description of series [12]: Biodistribution in large intestine of PSMA expressing human PC3 PIP and PSMA deficient human PC3 flu cells xenografted SCID mouse at 2 uCi, iv after 60 mins. Type of series: ADME, organism-based. The settings on record: in vivo, 1 h. Summed up:
as §1

Series [13] in a line: Biodistribution in PC3 flu tumor of PSMA expressing human PC3 PIP and PSMA deficient human PC3 flu cells xenografted SCID mouse at 2 uCi, iv after 60 mins. It counts as ADME, organism-based. The settings on record: in vivo, 1 h. In outline: as §1
Series [14] has as its target T1, Glutamate carboxypeptidase 2 (Homo sapiens, UniProt Q04609). The series is described as follows: Inhibition of PSMA in human LNCaP cell extract using [3H]NAAG by radiometric assay. It counts as cell-free.
Series [15] deals with T1, Glutamate carboxypeptidase 2. The series is described as follows: Inhibition of PSMA in human LNCaP cell extract using [3H]NAAG by fluorescence-based assay. It counts as cell-free.

T1 sequence (Q04609 whole entry): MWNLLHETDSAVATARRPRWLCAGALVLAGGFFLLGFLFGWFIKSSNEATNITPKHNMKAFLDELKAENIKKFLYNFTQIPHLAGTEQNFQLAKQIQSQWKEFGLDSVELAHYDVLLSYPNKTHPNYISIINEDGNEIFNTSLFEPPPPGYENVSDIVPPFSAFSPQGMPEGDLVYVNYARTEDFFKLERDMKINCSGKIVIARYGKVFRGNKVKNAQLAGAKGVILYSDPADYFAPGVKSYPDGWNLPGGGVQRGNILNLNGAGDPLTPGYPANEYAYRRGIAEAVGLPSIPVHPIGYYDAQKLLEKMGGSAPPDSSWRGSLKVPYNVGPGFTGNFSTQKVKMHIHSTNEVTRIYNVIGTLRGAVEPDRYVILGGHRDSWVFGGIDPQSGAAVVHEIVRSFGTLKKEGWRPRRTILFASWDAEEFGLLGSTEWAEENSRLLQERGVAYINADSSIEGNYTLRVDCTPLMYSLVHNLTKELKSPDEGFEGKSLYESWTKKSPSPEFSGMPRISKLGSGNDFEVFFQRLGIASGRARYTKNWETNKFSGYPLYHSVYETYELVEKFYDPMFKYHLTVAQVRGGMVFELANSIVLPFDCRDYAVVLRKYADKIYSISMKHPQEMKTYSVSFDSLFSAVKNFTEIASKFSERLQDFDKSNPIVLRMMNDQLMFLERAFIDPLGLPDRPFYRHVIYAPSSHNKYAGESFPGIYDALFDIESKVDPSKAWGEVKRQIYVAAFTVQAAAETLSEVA

As for `O=C(O)CC[C@H](NC(=O)N[C@@H](CCCCNC(=O)c1ccc([125I])cc1)C(=O)O)C(=O)O`, the Drug uptake in series [1] stood at 0.6 % ID/g; in series [2] it was 0.7 % ID/g; in [3], 0.7 % ID/g; in series [4] it was 8.8 % ID/g; in series [5], 1.8 % ID/g; in [6], 1.5 % ID/g. In addition, the Drug uptake in series [7] is listed as 0.6 % ID/g; in [8], 4.9 % ID/g; in [9], 1.4 % ID/g; in [10], 3.8 % ID/g; in series [11], 1.5 % ID/g; in series [12], 1 % ID/g. Further, the Drug uptake in series [13] is 1.2 % ID/g.

In the case of `O=C(O)CC[C@H](NC(=O)N[C@@H](CCCCNC(=O)c1cncc([125I])c1)C(=O)O)C(=O)O`, the Drug uptake stood at 0.8 % ID/g in [5], 0.6 % ID/g in series [12] and 0.6 % ID/g in series [13].

In the case of `O=C(O)CC[C@H](NC(=O)N[C@@H](CCCCNC(=O)c1ccc(F)cc1)C(=O)O)C(=O)O`, the Ki – broadly, a measure of affinity in units of concentration, obtained from inhibition or displacement – in series [14] was 0.256 nM; in [15], 0.194 nM.
